Here are results for 10 compounds from article PMC3288198 (ACS Chemical Biology, 2011).

As usually defined, the IC50 is the concentration that gives 50% inhibition. The term Ki denotes a measure of affinity in units of concentration, obtained from inhibition or displacement.

The target in series [1] is T1, HDAC6 (Homo sapiens, UniProt Q9UBN7).
T1 sequence (Q9UBN7 1-1215): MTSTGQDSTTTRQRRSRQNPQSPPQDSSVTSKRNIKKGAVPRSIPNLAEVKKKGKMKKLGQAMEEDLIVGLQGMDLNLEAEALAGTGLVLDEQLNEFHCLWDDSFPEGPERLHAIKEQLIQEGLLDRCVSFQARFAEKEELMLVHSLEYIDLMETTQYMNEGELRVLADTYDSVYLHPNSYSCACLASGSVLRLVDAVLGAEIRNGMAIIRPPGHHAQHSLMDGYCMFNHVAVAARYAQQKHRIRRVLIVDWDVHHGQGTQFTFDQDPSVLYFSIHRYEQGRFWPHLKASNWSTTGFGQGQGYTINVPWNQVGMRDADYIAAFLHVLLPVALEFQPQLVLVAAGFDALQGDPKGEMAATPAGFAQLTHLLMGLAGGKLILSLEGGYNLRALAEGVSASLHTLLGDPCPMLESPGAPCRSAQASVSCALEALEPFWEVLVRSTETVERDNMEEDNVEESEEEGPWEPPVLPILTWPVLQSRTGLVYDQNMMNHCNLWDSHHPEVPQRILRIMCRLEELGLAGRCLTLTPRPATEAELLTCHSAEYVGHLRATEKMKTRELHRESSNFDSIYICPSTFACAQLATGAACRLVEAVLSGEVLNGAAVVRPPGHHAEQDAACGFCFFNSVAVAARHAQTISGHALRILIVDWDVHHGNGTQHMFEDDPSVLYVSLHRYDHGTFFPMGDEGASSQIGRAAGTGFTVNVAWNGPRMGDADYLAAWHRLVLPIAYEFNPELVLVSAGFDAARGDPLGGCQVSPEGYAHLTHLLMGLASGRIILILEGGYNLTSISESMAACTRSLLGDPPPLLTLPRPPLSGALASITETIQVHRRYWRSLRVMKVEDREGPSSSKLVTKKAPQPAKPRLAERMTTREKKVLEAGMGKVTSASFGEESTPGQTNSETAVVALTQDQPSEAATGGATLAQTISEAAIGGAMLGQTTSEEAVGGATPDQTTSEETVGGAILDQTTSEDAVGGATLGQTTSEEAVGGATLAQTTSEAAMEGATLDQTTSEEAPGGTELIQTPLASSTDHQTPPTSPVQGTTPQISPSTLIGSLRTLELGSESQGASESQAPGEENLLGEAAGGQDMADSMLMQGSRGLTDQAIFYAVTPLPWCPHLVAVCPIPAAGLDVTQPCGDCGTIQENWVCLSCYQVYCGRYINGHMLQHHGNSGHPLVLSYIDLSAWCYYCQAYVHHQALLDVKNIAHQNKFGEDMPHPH
The series is described as follows: HDAC deacetylase homogenous fluorescence assay, HDAC6. To be noted: for concentration above which HDAC6 was inhibited: data not shown. In kind it is biochemical. Summed up:
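Baculovirus-expressed recombinant human enzyme (HDAC3 as HDAC3/N-CoR2 complex) incubated with serially diluted test compound over a 12-point titration. Substrate: acetylated AMC-K(Ac)GL. Deacetylated product cleaved by lysine peptidase to free MCA, read at ex 355/em 460 nm. Data normalised to control plate by plate. IC50 and SD from non-linear regression; Ki via Cheng-Prusoff, Ki = IC50/(1+[S]/Km).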

Series [2] deals with full panel of human recombinant HDAC enzymes. The experiment in a line: Inhibition profile over full panel of HDACs. The format is biochemical. The procedure, abridged:
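Panel of recombinant human HDAC1–11, 12-point titration of test compound per isozyme. Substrates: AMC-K(Ac)GL for HDAC1, 2, 3/N-CoR2, 6 and 10; AMC-K(TFA)GL for HDAC4, 5, 7, 8, 9 and 11. Peptidase-released MCA fluorescence at ex 355/em 460 nm, normalised to controls. IC50 by non-linear regression.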

Series [3] relates to mitogen stimulated proliferating PBMC. The series is described as follows: MTS cell proliferation assay, proliferating PBMC. In kind it is cell-based, human. To be noted: proliferating PBMC vs AML cells ex vivo. For orientation: Formazan colour is commonly taken as a measure of viable cells.
Series [4] deals with acetylated tubulin. The experiment in a line: Western blot of acetylated tubulin in MV4-11 cells. The format is cell-based, human. Summed up:
(§1)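 MV4-11 cells (10% heat-inactivated FBS, 37°C, 5% CO2) treated with test compound at a range of concentrations. Washed in cold HBSS and lysed 30 min in low-salt Tris pH 7.4 buffer with protease/phosphatase inhibitors and 1 μM TSA, then sonicated. LDS-denatured lysates run on 4–12% gradient gels. Probes: acetyl-H3, acetyl-H4, total H3, acetyl-α-tubulin, tubulin. HRP secondary, ECL read-out.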

Series [5] deals with acetylated histone H3 and H4. The series is described as follows: Western blot of acetylated histone H3/H4 in MV4-11 cells. In kind it is cell-based, human. Summed up:
as §1

For series [6], the system named is Hsp90 acetylation. The series is described as follows: Immunoprecipitation/immunoblot of Hsp90 acetylation in MV4-11 cells. The format is cell-based, human. To be noted: 3 hr post-treatment. The procedure, abridged:
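MV4-11 AML cells (10% heat-inactivated FBS, 37°C, 5% CO2) treated with test compound, harvested 3 hr post-treatment. Cells washed in cold HBSS, lysed 30 min in low-salt buffer (50 mM Tris-HCl pH 7.4, 150 mM NaCl, 10% glycerol, Triton X-100, protease/phosphatase inhibitors, 1 μM TSA), then sonicated. Hsp90 pulled down on Hsp90-conjugated beads for 1 hr. Blots probed for Hsp90, acetyl-lysine and acetyl-Hsp90 K69.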

The test system of a further series is FLT-3 and STAT5. The series is described as follows: Western blot of FLT-3 and STAT5 levels in MV4-11 cells. The format is cell-based, human. To be noted: for effect on FLT-3 and STAT5 protein levels: 3 hr post-treatment. The procedure, abridged: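 MV4-11 cells cultured with 10% heat-inactivated FBS at 37°C, 5% CO2. Exposed to a concentration series of test compound, harvested 3 hr post-treatment. Lysed in low-salt Tris pH 7.4 buffer containing 1 μM TSA and sonicated. Lysates denatured in LDS and run on 4–12% gradient gels. Blots probed for FLT-3, STAT5, Erk and phospho-Erk; HRP secondary with ECL detection.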
A general note: In western blotting, separated proteins are transferred to a membrane and probed.

The test system of another series is ubiquitinated protein. The experiment in a line: Western blot of total ubiquitinated protein in MV4-11 cells. The format is cell-based, human. To be noted: within 3 hr.
In series [7] the test system is acetylated tubulin. The series is described as follows: Western blot of acetylated tubulin in PBMC. In kind it is cell-based, human. To be noted: PBMC from normal donors, 3 hr post-treatment.
Series [8] relates to HDAC6. To be noted: cited from earlier work.
Series [9] has as its system Hsp90 acetylation. To be noted: 16 hrs post inhibitor treatment; cited from earlier work.

Entries after “also recorded” stand apart in the source; their conditions may differ. Read-outs that look alike come from different tables or passages of the source. Where a SMILES comes first, the peptide text is derived from it. The star is where a group is joined. Cbz = O=C(OCc1ccccc1)*

Consider `O=C1C=C(NCc2ccccc2)C(=O)c2ccccc21` [NQN-1, 2-benzyl-amino-naphthoquinone], for which the IC50 on HDAC6 [1] (read-out: HDAC6 IC50, 12 point titration, acetylated substrate) worked out at 5.54 ± 0.9 µM. Further, the Ki at HDAC6 [1] (read-out: HDAC6 Ki, converted from IC50 using Cheng-Prusoff equation) was 1.3 ± 0.22 µM. Moreover, the “HDAC inhibition profile / selectivity over the panel” value in series [2] is recorded as “did not inhibit other HDACs in our panel”. Besides, the “selectivity, proliferating PBMC over AML (MV4-11) cell toxicity” value in [3] was found to be 4 fold. Further, the “induction of acetylated tubulin” value in the series on acetylated tubulin [4] was “selectively induced hyperacetylated tubulin”. In addition, the “effect on acetylated histone H3/H4 levels” value in series [5] is “without an increase in histone H3 and H4 acetylation; also recorded: unexpectedly caused a decrease in acetylated histone H4”. For the same compound, in the series with Hsp90 acetylation [6], the “induction of Hsp90 acetylation” value was “induces Hsp90 acetylation”. Further, the “effect on FLT-3 and STAT5 protein levels” value with FLT-3 and STAT5 is on record as “decrease within 3 hr”. Besides, the “total ubiquitinated protein level” value with ubiquitinated protein was “increase in total ubiquitinated protein level”. In the series on acetylated tubulin [7], the “tubulin acetylation level in PBMC” value was “did not increase”.

Turning to `CC(/C=C/C(=O)NO)=C\[C@@H](C)C(=O)c1ccc(N(C)C)cc1` [TSA], the “induction of Hsp90 acetylation” value with Hsp90 acetylation [6] is “did not induce Hsp90 acetylation”. Moreover, in the series on FLT-3 and STAT5, the “effect on FLT-3 and STAT5 protein levels” value was “did not induce Hsp90 acetylation or reduce FLT-3 and STAT5 levels”.

For `CC1=CC(=O)c2ccccc2C1=O` [vitamin K3, 2-methyl-naphthoquinone], on HDAC6 [1], 25 µM corresponded to half-maximal inhibition (IC50). Also, in series [2], the “HDAC inhibition profile / selectivity over the panel” value was “selectively inhibited HDAC6 and HDAC8 at low μM”.

As to `CN1CCc2c(c3ccccc3n2Cc2ccc(C(=O)NO)cc2)C1` [tubastatin A], the “induction of acetylated tubulin” value with acetylated tubulin [4] is “higher induction of tubulin acetylation”. For the same compound, in [5], the “effect on acetylated histone H3/H4 levels” value is recorded as “decreases in acetylated histones”. For the same compound, the “induction of Hsp90 acetylation” value in the series with Hsp90 acetylation [6] was “No induction of Hsp90 acetylation”. For the same compound, the “selectivity for HDAC6 over HDAC1” value in the series on HDAC6 [8] was greater than 1000.

For `O=C(CCCCCCC(=O)Nc1ccc([C@H]2O[C@@H](CSc3nc(-c4ccccc4)c(-c4ccccc4)o3)C[C@@H](c3ccc(CO)cc3)O2)cc1)NO` [tubacin], the “effect on acetylated histone H3/H4 levels” value in series [5] is “decreases in acetylated histones”. Moreover, in the series on Hsp90 acetylation [9], the “induction of Hsp90 acetylation” value was “does not significantly increase Hsp90 acetylation”.

For the compound `CC(C)C[C@@H](C=O)NC(=O)[C@H](CC(C)C)NC(=O)[C@H](CC(C)C)NC(=O)OCc1ccccc1` [MG132] (Cbz-Leu-Leu-Leu-aldehyde), in the series with FLT-3 and STAT5 (10 μM MG132 co-treatment), the “prevention of STAT5 degradation caused by HDAC6 inhibition” value was “did not prevent STAT5 degradation” and the “rescue of FLT-3 degradation caused by HDAC6 inhibition” value is on record as “rescued”.

As for Vitamin K2, at HDAC6 [1], the “concentration above which HDAC6 was inhibited” value was “above 200 μM”.

As to `O=C(CCCCCCC(=O)Nc1ccccc1)NO` [SAHA, Suberoylanilide hydroxamic acid], the “induction of acetylated tubulin” value with acetylated tubulin [4] was “induces both acetylated tubulin and histone”. Further, the “effect on acetylated histone H3/H4 levels” value in [5] was “induces both acetylated tubulin and histone”. In the series with Hsp90 acetylation [6], the “induction of Hsp90 acetylation” value is “did not induce Hsp90 acetylation”. Also, the “effect on FLT-3 and STAT5 protein levels” value in the series with FLT-3 and STAT5 was “did not induce Hsp90 acetylation or reduce FLT-3 and STAT5 levels”.

Take `Cc1ccc(NC(=O)CCCCCC(=O)Nc2ccccc2N)cc1` [inhibitor 106]: in series [5], the “effect on acetylated histone H3/H4 levels” value is given as “only induces hyperacetylated histone H3/H4”. The “induction of Hsp90 acetylation” value in the series on Hsp90 acetylation [6] was “did not induce Hsp90 acetylation”. The “effect on FLT-3 and STAT5 protein levels” value with FLT-3 and STAT5 was “did not induce Hsp90 acetylation or reduce FLT-3 and STAT5 levels”.

For `CC1=C(C/C=C(\C)CCC[C@H](C)CCC[C@H](C)CCCC(C)C)C(=O)c2ccccc2C1=O` [Vitamin K1], on HDAC6 [1], the “concentration above which HDAC6 was inhibited” value is on record as “above 200 μM”.
